In ChEMBL document CHEMBL1135739, “Radiolabeled amino acids for tumor imaging with PET: radiosynthesis and biological evaluation of 2-amino-3-[18F]fluoro-2-methylpropanoic acid and 3-[18F]fluoro-2-methyl-2-(methylamino)propanoic acid” (J Med Chem, 2002):
Where “and” joins values, the source holds several entries; their conditions need not be identical. Identical values can stand only once.

Experiments:
[1] = species: Rattus norvegicus; assay: Radioactivity distribution in tumor of tumor-bearing fischer rat after injection of [18F]-fluoro-2-methyl-2-(methylamino)propanoic acid after 120 min.; details: in vivo, 2 h
[2] = species: Rattus norvegicus; assay: Radioactivity distribution in bone of normal fischer rat after injection of [18F]-fluoro-2-methyl-2-(methylamino)propanoic acid after 60 min.; type: ADME, organism-based, Bone element; details: in vivo, 1 h
Procedure, shortened: (§1)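 Normal male Fischer 344 rats (200–250 g), anesthetized with i.m. ketamine:xylazine (1:1), got ~85 μCi of tracer in 0.3 mL sterile water i.v. via tail-vein catheter. Groups of four were killed at 5, 30, 60 or 120 min. Tissues were weighed and gamma-counted against dose standards, and counts were decay-corrected to %ID/g. Results are mean ± standard error (n = 4), compared by one-way ANOVA.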

[3] = species: Rattus norvegicus; assay: Radioactivity distribution in blood of normal fischer rat after injection of [18F]-fluoro-2-methyl-2-(methylamino)propanoic acid after 30 min.; type: ADME, organism-based; details: in vivo, 0.5 h
Procedure, shortened: as §1

[4] = species: Rattus norvegicus; assay: Radioactivity distribution in muscle of normal fischer rat after injection of [18F]-fluoro-2-methyl-2-(methylamino)propanoic acid after 60 min.; type: ADME, organism-based, Muscle tissue; details: in vivo, 1 h
Procedure, shortened: (§2)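 Male Fischer 344 rats (200–250 g), fed ad libitum, anesthetized with intramuscular ketamine:xylazine (1:1, 0.1 mL/100 g). About 85 μCi tracer in 0.3 mL sterile water was given by tail-vein catheter. Groups of four were killed at 5, 30, 60 or 120 min. Tissues were weighed and gamma-counted against dose standards, decay-corrected, and expressed as %ID/g (mean ± standard error).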

[5] = species: Rattus norvegicus; assay: Radioactivity distribution in kidney of normal fischer rat after injection of [18F]-fluoro-2-methyl-2-(methylamino)propanoic acid after 5 min.; type: ADME, organism-based; details: in vivo
Procedure, shortened: as §1

[6] = species: Rattus norvegicus; assay: Radioactivity distribution in liver of normal fischer rat after injection of [18F]-fluoro-2-methyl-2-(methylamino)propanoic acid after 60 min.; type: ADME, organism-based; details: in vivo, 1 h
Procedure, shortened: as §2

[7] = species: Rattus norvegicus; assay: Radioactivity distribution in muscle of normal fischer rat after injection of [18F]-fluoro-2-methyl-2-(methylamino)propanoic acid after 30 min.; type: ADME, organism-based, Muscle tissue; details: in vivo, 0.5 h
Procedure, shortened: as §2

[8] = species: Rattus norvegicus; assay: Radioactivity distribution in brain of normal fischer rat after injection of [18F]-fluoro-2-methyl-2-(methylamino)propanoic acid after 5 min.; type: ADME, organism-based; details: in vivo
Procedure, shortened: as §1

[9] = species: Rattus norvegicus; assay: Radioactivity distribution in kidney of normal fischer rat after injection of [18F]-fluoro-2-methyl-2-(methylamino)propanoic acid after 120 min.; type: ADME, organism-based; details: in vivo, 2 h
Procedure, shortened: as §1

[10] = species: Rattus norvegicus; assay: Radioactivity distribution in kidney of normal fischer rat after injection of [18F]-fluoro-2-methyl-2-(methylamino)propanoic acid after 60 min.; type: ADME, organism-based; details: in vivo, 1 h
Procedure, shortened: as §1

[11] = species: Rattus norvegicus; assay: Radioactivity distribution in liver of normal fischer rat after injection of [18F]-fluoro-2-methyl-2-(methylamino)propanoic acid after 30 min.; type: ADME, organism-based; details: in vivo, 0.5 h
Procedure, shortened: as §2

[12] = species: Rattus norvegicus; assay: Radioactivity distribution in heart of normal fischer rat after injection of [18F]-fluoro-2-methyl-2-(methylamino)propanoic acid after 30 min.; type: ADME, organism-based; details: in vivo, 0.5 h
Procedure, shortened: as §1

[13] = species: Rattus norvegicus; assay: Radioactivity distribution in kidney of normal fischer rat after injection of [18F]-fluoro-2-methyl-2-(methylamino)propanoic acid after 30 min.; type: ADME, organism-based; details: in vivo, 0.5 h
Procedure, shortened: as §1

[14] = species: Rattus norvegicus; assay: Radioactivity distribution in bone of normal fischer rat after injection of [18F]-fluoro-2-methyl-2-(methylamino)propanoic acid after 120 min.; type: ADME, organism-based, Bone element; details: in vivo, 2 h
Procedure, shortened: as §1

[15] = species: Rattus norvegicus; assay: Radioactivity distribution in pancreas of normal fischer rat after injection of [18F]-fluoro-2-methyl-2-(methylamino)propanoic acid after 5 min.; type: ADME, organism-based; details: in vivo
Procedure, shortened: as §2

[16] = species: Rattus norvegicus; assay: Radioactivity distribution in spleen of normal fischer rat after injection of [18F]-fluoro-2-methyl-2-(methylamino)propanoic acid after 5 min.; type: ADME, organism-based; details: in vivo
Procedure, shortened: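 Male Fischer 344 rats (200–250 g), fed ad libitum, under intramuscular ketamine:xylazine anesthesia, got ~85 μCi radiotracer in 0.3 mL sterile water by tail-vein catheter. Groups of four were killed at 5, 30, 60 or 120 min. Dissected tissues were weighed and gamma-counted with dose standards. Counts were decay-corrected and given as %ID/g, mean ± standard error. Tissues were compared by one-way ANOVA.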

[17] = species: Rattus norvegicus; assay: Radioactivity distribution in tumor of tumor-bearing fischer rat after injection of [18F]-fluoro-2-methyl-2-(methylamino)propanoic acid after 60 min.; details: in vivo, 1 h
[18] = species: Rattus norvegicus; assay: Radioactivity distribution in lung of normal fischer rat after injection of [18F]-fluoro-2-methyl-2-(methylamino)propanoic acid after 5 min.; type: ADME, organism-based; details: in vivo
Procedure, shortened: as §2

[19] = species: Rattus norvegicus; assay: Radioactivity distribution in heart of normal fischer rat after injection of [18F]-fluoro-2-methyl-2-(methylamino)propanoic acid after 120 min.; type: ADME, organism-based; details: in vivo, 2 h
Procedure, shortened: as §1

[20] = species: Rattus norvegicus; assay: Radioactivity distribution in brain of normal fischer rat after injection of [18F]-fluoro-2-methyl-2-(methylamino)propanoic acid after 30 min.; type: ADME, organism-based; details: in vivo, 0.5 h
Procedure, shortened: as §1

[21] = species: Rattus norvegicus; assay: Radioactivity distribution in liver of normal fischer rat after injection of [18F]-fluoro-2-methyl-2-(methylamino)propanoic acid after 120 min.; type: ADME, organism-based; details: in vivo, 2 h
Procedure, shortened: as §2

[22] = species: Rattus norvegicus; assay: Radioactivity distribution in pancreas of normal fischer rat after injection of [18F]-fluoro-2-methyl-2-(methylamino)propanoic acid after 120 min.; type: ADME, organism-based; details: in vivo, 2 h
Procedure, shortened: as §2

[23] = species: Rattus norvegicus; assay: Radioactivity distribution in lung of normal fischer rat after injection of [18F]-fluoro-2-methyl-2-(methylamino)propanoic acid after 30 min.; type: ADME, organism-based; details: in vivo, 0.5 h
Procedure, shortened: as §2

CNC(C)(C[18F])C(=O)O.Cl (stereo not drawn)
ID/g [1]: 1.94% | ID/g [2]: 0.29% and 0.23% | ID/g [3]: 0.3% | ID/g [4]: 0.15% and 0.19% | ID/g [5]: 8.12% and 9.33% | ID/g [6]: 0.78% and 0.85% | ID/g [7]: 0.16% | ID/g [8]: 0.04% and < 0.032% | ID/g [9]: 1.36% and 1.59% | ID/g [10]: 2.73% and 2.79% | ID/g [11]: 0.72% | ID/g [12]: 0.23% | ID/g [13]: 4.6% | ID/g [14]: 0.2% and 0.19% | ID/g [15]: 2.73% and 2.95% | ID/g [16]: 0.44% and 0.47% | ID/g [17]: 2.28% | ID/g [18]: 0.53% and 0.61% | ID/g [19]: 0.17% and 0.19% | ID/g [20]: 0.04% | ID/g [21]: 0.58% and 0.41% | ID/g [22]: 2.88% and 1.74% | ID/g [23]: 0.5%
